Laboratory results reported in ChEMBL document CHEMBL1122803, “Folate antagonists. 22. Antimalarial and antibacterial effects of 2,4-diamino-6-quinazolinesulfonamides” (1984).
≈ marks a conversion by molar mass, not a printed value.

Experiments:
[1] = tested on: Mycobacterium tuberculosis; assay: In vitro antibacterial activity against Mycobacterium tuberculosis H37Rv.; assay type: functional
Procedure, shortened: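 Mycobacterium tuberculosis tested in vitro by gradient-plate test; minimum inhibitory concentration reported.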

Enterococcus faecalis = assay: In vitro antibacterial activity against Streptococcus faecalis MGH-2.; assay type: functional
Procedure, shortened: (§1)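 Antibacterial testing in vitro by gradient-plate test. Read-out was the minimum inhibitory concentration, with values exceeding 25 reported as >25.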

Shigella sonnei = assay: In vitro antibacterial activity against Shigella sonnei C-10.; assay type: functional; procedure, shortened: as §1
Plasmodium berghei [2] = assay: Antimalarial activity as change in MST for drug-sensitive Plasmodium berghei infected mice (Mus musculus) at 80mg/kg subcutaneous dose over 72h; assay type: functional
Staphylococcus aureus [3] = assay: In vitro antibacterial activity against […] U.C-76.; assay type: functional; procedure, shortened: as §1
Plasmodium berghei [4] = assay: Antimalarial activity as change in MST against drug-sensitive Plasmodium berghei infected mice (Mus musculus) at 20 mg/kg subcutaneous dose after 72h; assay type: functional
Staphylococcus aureus [5] = assay: In vitro antibacterial activity against […] S 18713.; assay type: functional; procedure, shortened: as §1
Plasmodium berghei [6] = assay: In vivo antimalarial activity against drug-sensitive Plasmodium berghei in mice (Mus musculus) after 320 mg/kg subcutaneous dose for 72 hrs as survivors 60 days post infection
Plasmodium berghei [7] = assay: Antimalarial activity as change in MST for drug-sensitive Plasmodium berghei infected mice (Mus musculus) at 40 mg/kg subcutaneous dose over 72hr; assay type: functional
Plasmodium berghei [8] = assay: Antimalarial activity as survivor numbers at day 60 for drug-sensitive Plasmodium berghei infected mice (Mus musculus) at 640 mg/kg subcutaneous dose over 72 hr; assay type: functional
Procedure, shortened: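 Mice infected with drug-sensitive P. berghei got one subcutaneous dose in sesame or peanut oil 72 h postinfection. Read-out is the number of mice alive at 60 days postinfection, termed "cured", without subinoculation to confirm parasitological cure. Groups of five per dose, or 10 where indicated.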

Pseudomonas aeruginosa [9] = assay: Compound was tested in vitro against Pseudomonas aeruginosa 28. by gradient-plate test.; assay type: functional; procedure, shortened: as §1
Escherichia coli [10] = assay: Tested in vitro against Escherichia coli Vogel. by gradient-plate test; assay type: functional; procedure, shortened: as §1
Plasmodium berghei [11] = assay: Antimalarial activity as change in MST against drug-sensitive Plasmodium berghei infected mice (Mus musculus) at 160 mg/kg subcutaneous dose after 72h; assay type: functional
Pseudomonas aeruginosa [12] = assay: In vitro against Pseudomonas aeruginosa 28. by gradient-plate test; assay type: functional; procedure, shortened: as §1
Plasmodium berghei [13] = assay: Antimalarial activity as change in MST for drug-sensitive Plasmodium berghei infected mice (Mus musculus) at 640 mg/kg subcutaneous dose over 72 hr; assay type: functional
Escherichia coli [14] = assay: Compound was tested in vitro against Escherichia coli Vogel. by gradient-plate test.; assay type: functional; procedure, shortened: as §1
Plasmodium berghei [15] = assay: Antimalarial activity as change in MST for drug-sensitive Plasmodium berghei infected mice (Mus musculus) at 80 mg/kg subcutaneous dose over 72 hr; assay type: functional
Plasmodium berghei [16] = assay: Antimalarial activity as change in MST for drug-sensitive Plasmodium berghei infected mice (Mus musculus) at 40 mg/kg subcutaneous dose over 72 hr; assay type: functional
Plasmodium berghei [17] = assay: Antimalarial activity as change in MST against drug-sensitive Plasmodium berghei infected mice (Mus musculus) at 320 mg/kg subcutaneous dose after 72 hr; assay type: functional
Plasmodium berghei [18] = assay: Antimalarial activity as change in MST for drug-sensitive Plasmodium berghei infected mice (Mus musculus) after 72 hrs at 320 mg/kg subcutaneous dose; assay type: functional
Plasmodium berghei [19] = assay: Antimalarial activity as change in MST against drug-sensitive Plasmodium berghei infected mice (Mus musculus) at 160 mg/kg subcutaneous dose after 72 hr; assay type: functional
Plasmodium berghei [20] = assay: Antimalarial activity as toxic deaths 2-5 days post infection for drug-sensitive Plasmodium berghei infected mice (Mus musculus) at 640 mg/kg subcutaneous dose over 72 hr; assay type: functional
Procedure, shortened: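 P. berghei (drug-sensitive) infected mice dosed once subcutaneously 72 h postinfection, compound in sesame or peanut oil. Read-out is the count of deaths on days 2–5 after infection, attributed to drug toxicity. Five animals per dose level, or 10 where indicated.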

With `Nc1nc(N)c2cc(S(=O)(=O)N3CCCC3)ccc2n1` the MIC [1] was 10 µg/mL (≈ 34.1 µM), the MIC (Enterococcus faecalis) was under 0.25 µg/mL and the MIC (Shigella sonnei) was over 25 µg/mL. The “Delta MST” value (Plasmodium berghei [2]) was 6.9 days, the MIC (Staphylococcus aureus [3]) was under 0.25 µg/mL and the “Delta MST” value (Plasmodium berghei [4]) was 0.5 days. For the same molecule, the MIC (Staphylococcus aureus [5]) was 2 µg/mL (≈ 6.82 µM), the survivors at day 60 (Plasmodium berghei [6]) was 5 and the “Delta MST” value (Plasmodium berghei [7]) was 5 days. The survivors at day 60 (Plasmodium berghei [8]) was 10, the MIC (Pseudomonas aeruginosa [9]) was over 25 µg/mL and the MIC (Escherichia coli [10]) was 10 µg/mL (≈ 34.1 µM). The “Delta MST” value (Plasmodium berghei [11]) was 8.7 days.
Molecule `CCN(CC)CCN(C)S(=O)(=O)c1ccc2nc(N)nc(N)c2c1` has an MIC [1] of over 25 µg/mL, an MIC (Enterococcus faecalis) of 20 µg/mL (≈ 56.7 µM) and an MIC (Shigella sonnei) of over 25 µg/mL. The MIC (Staphylococcus aureus [3]) was over 25 µg/mL, the MIC (Staphylococcus aureus [5]) was over 25 µg/mL and the “Delta MST” value (Plasmodium berghei [7]) was 0.1 days. For the same molecule, the MIC (Pseudomonas aeruginosa [12]) was over 25 µg/mL, the “Delta MST” value (Plasmodium berghei [13]) was 0.3 days and the MIC (Escherichia coli [14]) was over 25 µg/mL. The “Delta MST” value (Plasmodium berghei [11]) was 0.3 days.
`Nc1nc(N)c2cc(S(=O)(=O)Nc3ccc4ccccc4c3)ccc2n1` was tested, and the MIC (Enterococcus faecalis) was 5 µg/mL (≈ 13.7 µM), the MIC (Shigella sonnei) was over 25 µg/mL and the MIC (Staphylococcus aureus [3]) was over 25 µg/mL. The “Delta MST” value (Plasmodium berghei [4]) was 0.3 days, the “Delta MST” value (Plasmodium berghei [15]) was 0.5 days and the MIC (Staphylococcus aureus [5]) was over 25 µg/mL. The MIC (Pseudomonas aeruginosa [12]) was over 25 µg/mL, the “Delta MST” value (Plasmodium berghei [13]) was 5.3 days and the MIC (Escherichia coli [10]) was over 25 µg/mL. The “Delta MST” value (Plasmodium berghei [16]) was 0.3 days, the “Delta MST” value (Plasmodium berghei [17]) was 1.5 days and the “Delta MST” value (Plasmodium berghei [11]) was 1.1 days.
Work on `CN(Cc1ccc(Cl)c(Cl)c1)S(=O)(=O)c1ccc2nc(N)nc(N)c2c1` yielded an MIC [1] of over 25 µg/mL, an MIC (Enterococcus faecalis) of over 25 µg/mL and an MIC (Shigella sonnei) of over 25 µg/mL. The “Delta MST” value (Plasmodium berghei [2]) was 0.5 days, the MIC (Staphylococcus aureus [3]) was over 25 µg/mL and the “Delta MST” value (Plasmodium berghei [4]) was 0.3 days. The MIC (Staphylococcus aureus [5]) was over 25 µg/mL, the MIC (Pseudomonas aeruginosa [12]) was over 25 µg/mL and the “Delta MST” value (Plasmodium berghei [13]) was 9.5 days. For the same molecule, the MIC (Escherichia coli [10]) was over 25 µg/mL, the “Delta MST” value (Plasmodium berghei [16]) was 0.3 days and the “Delta MST” value (Plasmodium berghei [17]) was 4.1 days. For the same molecule, the “Delta MST” value (Plasmodium berghei [11]) was 0.5 days.
In the case of `Nc1nc(N)c2cc(S(=O)(=O)N3CCSCC3)ccc2n1`, the MIC [1] is reported as over 25 µg/mL, the MIC (Enterococcus faecalis) is reported as under 0.25 µg/mL and the MIC (Shigella sonnei) is reported as 2 µg/mL (≈ 6.15 µM). The “Delta MST” value (Plasmodium berghei [18]) was 9.6 days, the “Delta MST” value (Plasmodium berghei [2]) was 3.5 days and the MIC (Staphylococcus aureus [3]) was under 0.25 µg/mL. For the same molecule, the “Delta MST” value (Plasmodium berghei [4]) was 1.7 days, the MIC (Staphylococcus aureus [5]) was under 0.25 µg/mL and the “Delta MST” value (Plasmodium berghei [7]) was 2.5 days. The MIC (Pseudomonas aeruginosa [12]) was over 25 µg/mL, the “Delta MST” value (Plasmodium berghei [13]) was 12.6 days and the MIC (Escherichia coli [10]) was 2 µg/mL (≈ 6.15 µM). The “Delta MST” value (Plasmodium berghei [11]) was 8.3 days.
For `CCN(CC)S(=O)(=O)c1ccc2nc(N)nc(N)c2c1Cl`, the MIC [1] was over 25 µg/mL, the MIC (Enterococcus faecalis) was under 0.25 µg/mL and the MIC (Shigella sonnei) was over 25 µg/mL. The “Delta MST” value (Plasmodium berghei [2]) was 4.3 days, the MIC (Staphylococcus aureus [3]) was 10 µg/mL (≈ 30.3 µM) and the MIC (Staphylococcus aureus [5]) was over 25 µg/mL. The “Delta MST” value (Plasmodium berghei [19]) was 14.9 days, the “Delta MST” value (Plasmodium berghei [7]) was 2.3 days and the MIC (Pseudomonas aeruginosa [12]) was over 25 µg/mL. For the same molecule, the MIC (Escherichia coli [10]) was over 25 µg/mL, the toxic deaths (Plasmodium berghei [20]) was 5 and the “Delta MST” value (Plasmodium berghei [17]) was 18.9 days.
For `CN(c1ccccc1)S(=O)(=O)c1ccc2nc(N)nc(N)c2c1`, the MIC [1] was over 25 µg/mL, the MIC (Enterococcus faecalis) was over 25 µg/mL and the MIC (Shigella sonnei) was over 25 µg/mL. The “Delta MST” value (Plasmodium berghei [2]) was 3.1 days, the MIC (Staphylococcus aureus [3]) was over 25 µg/mL and the “Delta MST” value (Plasmodium berghei [4]) was 0.5 days. The MIC (Staphylococcus aureus [5]) was over 25 µg/mL, the MIC (Pseudomonas aeruginosa [12]) was over 25 µg/mL and the “Delta MST” value (Plasmodium berghei [13]) was 13.9 days. For the same molecule, the MIC (Escherichia coli [10]) was over 25 µg/mL, the “Delta MST” value (Plasmodium berghei [16]) was 0.5 days and the “Delta MST” value (Plasmodium berghei [17]) was 11.5 days. The “Delta MST” value (Plasmodium berghei [11]) was 8.3 days.
For `Nc1nc(N)c2cc(S(=O)(=O)N3CCC(N4CCCCC4)CC3)ccc2n1`, the MIC [1] was over 25 µg/mL, the MIC (Enterococcus faecalis) was over 25 µg/mL and the MIC (Shigella sonnei) was over 25 µg/mL. The “Delta MST” value (Plasmodium berghei [2]) was 0.5 days, the MIC (Staphylococcus aureus [3]) was over 25 µg/mL and the MIC (Staphylococcus aureus [5]) was over 25 µg/mL. The “Delta MST” value (Plasmodium berghei [7]) was 0.3 days, the MIC (Pseudomonas aeruginosa [12]) was over 25 µg/mL and the “Delta MST” value (Plasmodium berghei [13]) was 3.9 days. For the same molecule, the MIC (Escherichia coli [10]) was over 25 µg/mL, the “Delta MST” value (Plasmodium berghei [17]) was 2.1 days and the “Delta MST” value (Plasmodium berghei [11]) was 0.7 days.
`Nc1nc(N)c2cc(S(=O)(=O)N(CCO)CCO)ccc2n1` was tested, and the “Delta MST” value (Plasmodium berghei [2]) was 0.5 days, the “Delta MST” value (Plasmodium berghei [4]) was 0.3 days and the “Delta MST” value (Plasmodium berghei [13]) was 8.1 days. For the same molecule, the “Delta MST” value (Plasmodium berghei [16]) was 0.3 days, the “Delta MST” value (Plasmodium berghei [17]) was 4.1 days and the “Delta MST” value (Plasmodium berghei [11]) was 1.3 days.
In the case of `CCCN(CCC)S(=O)(=O)c1ccc2nc(N)nc(N)c2c1`, the “Delta MST” value (Plasmodium berghei [19]) is reported as 0.4 days, the “Delta MST” value (Plasmodium berghei [7]) is reported as 0.3 days and the “Delta MST” value (Plasmodium berghei [13]) is reported as 1.3 days.
